Key:
MCF7 = assay: Cytotoxicity against human MCF7 cells after 72 hrs by MTT assay; type: functional; settings: MCF7, 72 h; for CC50: read-out: LC50 (the source's name)
In short: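 MCF-7 cells grown in EMEM with 10% foetal calf serum, 2 mM L-glutamine, 100 units/mL penicillin, 100 µg/mL streptomycin. Exposed to five concentrations between 0.01 and 100 μM for 72 h, 37 °C, humidified 5% CO2; MTT read-out. GI50, TGI, LC50 relative to untreated controls; ≥3 independent experiments in quadruplicate.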

HT-29 = assay: Cytotoxicity against human HT-29 cells after 72 hrs by MTT assay; type: functional; settings: HT-29, 72 h
In short: (§1)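 CCRF-CEM, HT-29, PC-3 and HTB-54 cells grown in RPMI 1640 with 10% foetal calf serum, 2 mM L-glutamine, penicillin/streptomycin, 10 mM HEPES (pH 7.4). Five concentrations, 0.01–100 μM, 72 h at 37 °C, 5% CO2; MTT read-out. GI50, TGI and LC50 versus untreated controls; at least 3 independent experiments in quadruplicate.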

CCRF-CEM = assay: Cytotoxicity against human CCRF-CEM cells after 72 hrs by MTT assay; type: functional; in short: as §1
[1] = Cytotoxicity against human PC3 cells after 72 hrs by MTT assay; type: functional; settings: PC-3, 72 h; in short: as §1
[2] = Cytotoxicity against human HTB-54 cells after 72 hrs by MTT assay; type: functional; settings: HTB-54, 72 h; for CC50: read-out: LC50 (the source's name); in short: as §1
[3] = Cytotoxicity against human 184B5 cells after 72 hrs by MTT assay; type: cell-based; settings: for GI50 at 72 h: 184B5 cells; for LC50 / TGI: 184b5, 72 h
In short: (§2)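 Non-malignant lines: 184B5 (normal breast) in Hams F-12/DMEM (50:50) with published supplements; BEAS-2B (bronchial epithelium) in Hams F-12/DMEM (50:50) with 10% foetal calf serum, 2 mM L-glutamine, penicillin/streptomycin. Compounds at five concentrations, 0.01–100 μM, 72 h, 37 °C, 5% CO2; MTT read-out. GI50, TGI, LC50 relative to untreated controls; ≥3 independent experiments in quadruplicate.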

[4] = Cytotoxicity against human BEAS2B cells after 72 hrs by MTT assay; type: cell-based, BEAS-2B; settings: for GI50 at 72 h: BEAS2B cells; for LC50 / TGI: beas-2b, 72 h; in short: as §2
[5] = Antioxidant activity assessed as DPPH radical scavenging activity at 0.5 mg/ml after 180 mins; type: physicochemical; settings: 3 h
In short: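 Compounds in absolute ethanol, serially diluted from 1 mg/mL, mixed 1:1 with […] in ethanol. Final range 0.016–0.5 mg/mL, 6 concentrations. Incubated at 37 °C in the dark, with decolourisation followed at 517 nm at several time intervals. % scavenged = (A vehicle control − A sample)/A control × 100. Quadruplicate; mean ± SD.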

[6] = Antioxidant activity assessed as ABTS radical scavenging activity by measuring Trolox equivalent antioxidant capacity after 6 mins; type: physicochemical; settings: 0.1 h
In short: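 ABTS dissolved in deionized water at 1 mg/mL, oxidised to radical cation with potassium persulfate (2.45 mM final), kept overnight at room temperature in dark, then diluted with 50% ethanol to A741 = 0.700 ± 0.02. Compound (1 mg/mL ethanol stock) added 1:10 (0.1 mg/mL); A741 decrease read after 6 min against 50% ethanol blank. Trolox positive control; quadruplicate; TEAC from calibration curve.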

Row | SMILES | GI50 (MCF7) [µM] | TGI (MCF7) [µM] | CC50 (MCF7) [µM] | GI50 (HT-29) [µM] | LC50 (HT-29) [µM] | TGI (HT-29) [µM] | GI50 (CCRF-CEM) [µM] | LC50 (CCRF-CEM) [µM] | TGI (CCRF-CEM) [µM] | GI50 [1] [µM] | LC50 (concentration causing 50% net cell kill) [1] [µM] | TGI [1] [µM] | GI50 [2] [µM] | TGI [2] [µM] | CC50 [2] [µM] | GI50 at 72 h [3] [µM] | LC50 [3] [µM] | TGI [3] [µM] | GI50 at 72 h [4] [µM] | LC50 [4] [µM] | further results
1 | Cc1ccc(OC(=O)Nc2ccc([Se][Se]c3ccc(NC(=O)Oc4ccc(C)cc4)cc3)cc2)cc1 | 6.9 | 37.7 | 74 | 7.9 | 70.9 | 39.4 | 21.4 | 75.6 | 48.5 | 4.4 | 64.8 | 28.2 | 24.9 | 57 | 89.1 | 3.5 | 37.2 | 7.6 | 0.7 | 61.8 | TGI [4]: 19.2 µM; inhibition (INH) [5]: > 50%
2 | CCCCCCOC(=O)Nc1ccc([Se]C#N)cc1 | 6.6 | 30.5 | 63.9 | 10.7 | 69.9 | 40.3 | 19.7 | 72.7 | 46.2 | 17.3 | 72 | 44.6 | 23.6 | 48.5 | 73 | 4.6 | 60.1 | 20 | 2.8 | 68 | TGI [4]: 35.9 µM; inhibition (INH) [5]: > 25%
3 | O=C(Nc1ccc([Se][Se]c2ccc(NC(=O)OCC3c4ccccc4-c4ccccc43)cc2)cc1)OCC1c2ccccc2-c2ccccc21 | 22.6 | 52.9 | 83.3 | 17.8 | 80.3 | 49 | 14.9 | 71.4 | 43.2 | 9.2 | 70.3 | 38.8 | 36.8 | 60.5 | 84.3 | 6.5 | 59.4 | 19.7 | 7.1 | 64.1 | TGI [4]: 27.9 µM; Activity [6]: 0.93 µg/µL
4 | COc1ccc(OC(=O)Nc2ccc([Se]C#N)cc2)cc1 | 22.4 | 48.2 | 74.1 | 13.6 | 69.6 | 41.5 | 13 | 70 | 41.5 | 7.5 | 71.6 | 44.6 | 23.7 | 48.5 | 73.3 | 4.5 | 59.6 | 19.2 | 25.2 | 71.6 | TGI [4]: 48.4 µM; Activity [6]: 2.58 µg/µL
5 | CCCCCCOC(=O)Nc1ccc([Se][Se]c2ccc(NC(=O)OCCCCCC)cc2)cc1 | 15.8 | 52.9 | 89.9 | 11 | 74.2 | 42.6 | 6.2 | 67.3 | 34.4 | 0.6 | 66.7 | 25.7 | 31 | 54.3 | 77.2 | 4.6 | 53.4 | 9.8 | 0.01 | 51.8 | TGI [4]: 6.9 µM; inhibition (INH) [5]: < 16%
6 | O=C(Nc1ccc([Se][Se]c2ccc(NC(=O)Oc3ccccc3)cc2)cc1)Oc1ccccc1 | 8 | 36.7 | 69 | 13 | 70.2 | 41.6 | 22.4 | 73.7 | 48.1 | 5.3 | 62.9 | 27.2 | 22.7 | 56.2 | 89.8 | 4.5 | 48.9 | 9 | 1.4 | 50.7 | TGI [4]: 8.6 µM; inhibition (INH) [5]: 66.9%
7 | O=C(Nc1ccc([Se][Se]c2ccc(NC(=O)OCc3ccccc3)cc2)cc1)OCc1ccccc1 | 5.2 | 38.6 | 74.5 | 1.8 | 69 | 35.4 | 6.4 | 67.9 | 34.6 | 0.1 | 70.4 | 33.5 | 23.8 | 50.9 | 78 | 0.1 | 36.2 | 5.8 | 0.01 | 58.5 | TGI [4]: 17.3 µM; inhibition (INH) [5]: 7.4%
8 | O=C(Nc1ccc([Se][Se]c2ccc(NC(=O)OCC3=Cc4ccccc4S3(=O)=O)cc2)cc1)OCC1=Cc2ccccc2S1(=O)=O | 3.2 | 5.7 | 8.2 | 3 | 7.8 | 5.4 | 2.3 | 7.5 | 4.9 | 3.8 | 7.9 | 5.8 | 4.4 | 6.3 | 8.2 | 2.6 | 7.5 | 5 | 3.5 | 7.9 | TGI [4]: 5.7 µM; Activity [6]: 5.78 µg/µL
